Experimental data published in the EternaBench riboswitch data.

Tested on: MS2 coat protein
Test: apparent Kd, MS2 coat protein; higher = weaker binding; RNA-MaP array; FMN 200 µM where present
Procedure, shortened: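 Stalled E. coli RNA polymerase produced the designs on Illumina sequencing-chip clusters. SNAP-549-labelled MS2 coat protein was added from 0.7 or 1.5 nM, doubling to 3 µM, without and then with constant ligand, in 100 mM Tris-HCl pH 7.5, 80 mM KCl, 4 mM MgCl2, BSA, DTT, yeast tRNA and Tween-20. The apparent Kd is the median of filtered per-cluster fits of green signal normalised to red-channel RNA signal and control-cluster median Fmax.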

[1] = designed as: OFF switch for flavin mononucleotide, no ligand
[2] = ligand present: flavin mononucleotide, designed as: OFF switch for flavin mononucleotide
[3] = designed as: ON switch for flavin mononucleotide, no ligand
[4] = ligand present: flavin mononucleotide, designed as: ON switch for flavin mononucleotide

Sequence	apparent Kd [1]	apparent Kd [2]	apparent Kd [3]	apparent Kd [4]
CAGUGUAGUUAGGAUAUCGGGUCGGUUGGGCGCUGAGAAGGAACUACAUGAGGAUCACCCAUGUGGGCUCUUCU	0.0195 µM	0.0371 µM	–	–
UUGGAGAUAGGAUAUACGAGGAGAGUUGAGGGAAGGUGAUGACAUGAGGAUCACCCAUGUAGAAGGAUCAGGAG	0.144 µM	0.0872 µM	–	–
GUGGUCAGACAUGAGGAUCACCCAUGUGGAAUAAAUAACGGACAGGAUAUGCAAUAUAGGAUAUAGUAGAAGGGUUGAUUGGUG	–	–	0.0565 µM	0.0606 µM
CGUGUCAUCGAGAAGGCCUCAACAUGAGGAUCACCCAUGUUGUAAUAUGGGAGGAUAUCGAUGAUACAGCUACGUUUCGUAGCG	–	–	0.0191 µM	0.00607 µM
ACAUGAGGAUCUCCCAUGUAAAAUUAGGAUAUAUAACUACACAUGAGGAUCACCCAUGUUUAACCGUAGAAGGGAUAAAUAAUU	–	–	0.986 µM	1.02 µM
GCUUAAGUAGGAUAUACUUGGGCUCGGCUGAUGUGCCUAAAACAUGAGGAUCACCCAUGUAGAAGGACUAAAGC	0.0139 µM	0.0121 µM	–	–
AUAUUGUGAGGAUAUCCAAUAUAUGACAUGAGGAUCACCCAUGUUUCCACUCGUACCUCCGGAGAAGGCACAUUUU	0.027 µM	0.024 µM	–	–
AGCUGUGGCAGAGGAUAUACUCCUAAAAUCCAUUGCAAAUAGCGAUGGACAUGAGGAUCACCCAUGUAGAAGGCUGUCUCAGCA	0.0572 µM	0.649 µM	–	–
GGUAUGUGAGGAUAUGGGAUUGUAGACAUGAGGAUCACCCAUGUCAUGUCCGAUCAUUGCCCAGAAGGUAUCCGCU	0.0256 µM	0.0271 µM	–	–
CGGGCAAUGUCCGAGACAUGAGGAUCACCCAUGUUAGCAGCACAGGAUAUCAUGUUUUGUAAAGGUGAGAAGGGUGAUUGCAUC	–	–	0.273 µM	0.139 µM
ACAAAUGGAGGAUAUACAUGAGGAUCACCCAUGUUUAUCCUACAUGUGUGAUAAUAAUGUAGAAGGCCAUAUGA	0.0159 µM	0.0125 µM	–	–
AAGAAACAUGAGGAUCACCCAUGUAGAAAUAUGGGAGGAUAUACGAAGACGAAAGUCAAAGUAGAAGGCCUAAAAG	–	–	0.0946 µM	0.0277 µM
GUCAGCUCGUGAGGAUAUACAUCACUGCUUCGGCAGUGUAUUAAGAUUACAUGAGGAUCACCCAUGUAGAAGGCACGAGCUGAU	0.0174 µM	0.0239 µM	–	–
GGAGCACAUAAAUACAUGAGGAUCACCCAUGUCAAAAGACAUGAGGAUAUGGAUCGGAAAACGAUCUAGAAGGCAUGGUGCUCC	–	–	0.533 µM	0.0209 µM
CAUUAAUUCAUUAUAGUAAUUAUACAGGAUAUGUAACAUGAGGAUCACCCAUGUAUUCUUGGUUAACAGAAGGGUAUUACUUGU	0.0175 µM	0.0276 µM	–	–
AAUAAACUCACAGGAUAUAGCAGAGGUCGCCUGAACUUACAGGCGACGAUGCUAGAAGGGUGACCACAUGAGGAUCACCCAUGU	–	–	0.825 µM	0.136 µM
GCGGUACAUGAGGAUCACCCAUGUCAGGAUAUCCGCUGUUUGUUGAUUAGCAGGCGGUGGAGAAGGGACUUCGC	0.0366 µM	0.036 µM	–	–
UAGAUACAUGAGGAUCACCCAUGUGAGGAUAUCGUUUGUACUAAUCUUUUAGUAUUUUCGAGAAGGCACAUAUA	0.0739 µM	0.183 µM	–	–
UAAUAAUAAUAAUAAUGGACGAUACAUGAGGAUCACCCAUGUAAGGAUAUGCAGUGGAAUACACUGCAGAAGGUACAUACGUCC	0.0157 µM	0.023 µM	–	–
ACAUGAGGAUCACCCAUGUUAUCAGGGACUUCAAUUAUUUGUAGAAGGCUGUUUUCUUGUAAGUCAGAGGAUAUACAAUUAAAU	0.0119 µM	0.0143 µM	–	–
GUGACGAAUGUAGGAUAUGCUGAGGAUAACUCAGCAGAAGGACAUGAGGAUCACCCAUGUACUAUGAGUGAAUAAUAACGUCAC	0.0822 µM	0.756 µM	–	–
AAUUACAUGUAGAAGGUACUUUCAUAAGUGUUGUAAGGAUAUACCAAUUUAUUAGUUUUAAAGAUACAUGAGGAUCACCCAUGU	–	–	0.00859 µM	0.00818 µM
ACCUCACAUGAGGAUCACCCAUGUCAGGAUAUUCAAACAGGCGAAACUCCGCCUUCUCGAAGAAGGGACAUUAA	0.0159 µM	0.0645 µM	–	–
UCGUGCCGGGUUGCGAGCGACCCACAUGAGGAUCACCCAUGUAGAAGGACCAGCGUCGGCCCUUGGUAGGAUAUACAUGAACUC	0.113 µM	0.152 µM	–	–

Sequence	apparent Kd [1]	apparent Kd [2]	apparent Kd [3]	apparent Kd [4]
UGGGAGUCAGGAUAUACGAACAUGUCGCCAGAUGUCAAGGUACAUGAGGAUCACCCAUGUAGAAGGGACUAGAA	0.0394 µM	0.0421 µM	–	–
UACAGCUUGACAGGAUAUACAUCACUGCGAAAGCAGUGUAUCUUAAUAACAUGAGGAUCACCCAUGUAGAAGGGUCGAGCUGUA	0.0198 µM	0.0358 µM	–	–
AAGAAACAUGAGGAUCACCCAUGUGAGGAUAUACGAUGCUAAGCGUAAGCUUAGUAUCGUAGAAGGCACAAAGG	0.131 µM	0.311 µM	–	–
UAAUAAUAAUGAGGAUAUAUACAACAUGAGGAUCACCCAUGUACCCAUGUAGUAGAAGGCAUAUUUUUUGUUAAUAACAUAACU	–	–	0.0538 µM	0.0321 µM
GGAUAGGACAGAGGAUAUACGUGCUAGCGAUACUAGCAAAAUUUCCUCACAUGAGGAUCACCCAUGUAGAAGGCUGUCCUAUCG	0.0157 µM	0.427 µM	–	–
GGACCGCGCAGAAUUGGCGGCCGGCAGGAUAUGACAUGAGGAUCACCCAUGUGAACUCCAUUGGGUCAGAAGGGCCACGACACA	0.0211 µM	0.0668 µM	–	–
AUACUCAUGUAAGGAUAUGCAGCCGUUUCGGCUGCAGAAGGUACUAUAAUACAUGAGGAUCACCCAUGUCUCUCGCAUUGCGAG	–	–	0.131 µM	0.178 µM
GGAUAUAUACAGGAGGAUAUGAGAACAAAGACAUGAGGAUCACCCAUGUACAAAAGGUGGAACAAUCAGAAGGUCUAAACAACAAA	–	–	0.0783 µM	0.069 µM
AGAAAACAUGAGGAUCACCCAUGUAAGGAUAUGCUAAGGGUGGCUUCGGCCACCCAAUGCAGAAGGUACAAAUA	0.0496 µM	0.0597 µM	–	–
AGUGUCAUCGAGAAGGCCUCAACAUGAGGAUCACCCAUGUUGUAAAAUGGGAGGAUAUCGAUGAUACAGCUACGUUUCGUAGCA	–	–	0.0113 µM	0.00488 µM
AAGAAGUCAGGAUAUCCAGCUCGUCACUUGCGUGAUGAGUUGGAGAAGGGACAUGAGGAUCACCCAUGUAAAGA	0.0561 µM	0.0493 µM	–	–
AAUUCUAGGGUCAGCCUUAACACAUGAGGAUCACCCAUGUACAGAAGGCGAAGCAAAUGGACACUCGAGGAUAUGUACACUCCG	0.00622 µM	0.00801 µM	–	–
UUUUACAUAGGAUAUAGUUUGUUGUACAUGAGGAUCACCCAUGUUUUUGUUUGUGCUUUUCUAGAAGGAUGUUUCU	0.0292 µM	0.0254 µM	–	–
GUAGCUUUCCGAGGAUAUUCAUACCGGAAACGGACAUGAGGAUCACCCAUGUGGCGAAAGCCUUGGGAGAAGGCGGAAAGCUAC	–	–	0.446 µM	0.0234 µM
GCGUCACAAUUAGAACCAAUACGAACAUGAGGAUCACCCAUGUAGGAUAUGCUAGAAGUUGAGUUGCAGAAGGACAUAUAACGC	0.012 µM	0.0109 µM	–	–
UAGUAUAAGGGCAUUACACAUGAGGAUCACCCAUGUACGUUAGAGGAUAUGCAUUACAGUUGAACGUAGAAGGUUAGAGAAGGG	0.0736 µM	0.0803 µM	–	–
AGAAACUACGAGAAGGACAUGAAAAGUGCCGCAAACAUGAGGAUCACCCAUGUAGGAUAUCGUAGUUUCAGGAUCGUGAGAUCA	0.0158 µM	0.108 µM	–	–
UGACCCAUGACAUGAGAUGACAUGAGGAUCACCCAUGUGUACAAGGAUAUGUUGGUCAAAGGUCGGCAGAAGGUGUAAUGGGAU	0.0598 µM	0.146 µM	–	–
AAAAAGCGAGGAUAUACAUGAGGAUCACCCAUGUGAGAGAAAAAAAGGAGAAAAAAAAGUAGAAGGCGCAAAAA	0.0616 µM	0.0722 µM	–	–
AUACUCAUGUAAGGAUAUGCAGCCGAACCGGCUGCAGAAGGUACUAUAAUACAUGAGGAUCACCCAUGUCAAAAUAAAAUAGUU	–	–	0.052 µM	0.0215 µM
GCUUCCGCAUGAGGAUAUUGUUAAGGGACGGGACCUCAUGACCCACAUGAGGAUCACCCAUGUGGCGAGAAGGCGUGUAGAGCG	0.0101 µM	0.0327 µM	–	–
AUUACCACGGUAAGGAUAUUGUACGCAGCAUGCGUUAAGAAGGUACAUGAGGAUCACCCAUGUCUUCCGGUAGC	0.0205 µM	0.0212 µM	–	–
GUCAGCUCGUGAGGAUAUACAUGUGCUGGAUACAGCACUAAUUAAAUCACAUGAGGAUCACCCAUGUAGAAGGCACGAGCUGAU	0.0167 µM	0.0248 µM	–	–
GGAUAUAACGUAGGAUAUCUGAGAAAUAGAUGAAGAGAAGGACGACAUGAGGAUCACCCAUGUGAUCUAUCAAUAUUAUACAUG	0.452 µM	0.749 µM	–	–
